Test results published in ChEMBL document CHEMBL1156676, “Peptidyl 3-substituted 1-hydroxyureas as isosteric analogues of succinylhydroxamate MMP inhibitors” (Eur J Med Chem, 2008).
Where a SMILES comes first, the peptide text is derived from it. The star is where a group is joined. Cbz = O=C(OCc1ccccc1)*

Columns and labels:
Stromelysin-1 = Stromelysin-1 (Homo sapiens, UniProt P08254); experiment: Inhibition of human recombinant MMP3
Matrilysin = target: T1, Matrilysin (Homo sapiens, UniProt P09237); experiment: Inhibition of human recombinant MMP7
T1 sequence (P09237 whole entry): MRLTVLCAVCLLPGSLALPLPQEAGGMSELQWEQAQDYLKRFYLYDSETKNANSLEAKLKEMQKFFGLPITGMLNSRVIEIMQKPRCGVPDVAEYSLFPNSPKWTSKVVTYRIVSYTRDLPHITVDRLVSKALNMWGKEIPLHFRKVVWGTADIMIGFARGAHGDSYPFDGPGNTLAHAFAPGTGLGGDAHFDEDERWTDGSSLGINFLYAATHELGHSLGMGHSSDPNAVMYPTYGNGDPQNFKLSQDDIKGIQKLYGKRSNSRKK
In short: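 MMP-7 proenzyme was APMA-activated (1 mM, 1 h, 37 °C), final 2.4 nM. Incubated 4 h at 25 °C with inhibitor at seven concentrations in Tris 50 mM pH 7.5/NaCl 150 mM/CaCl2 10 mM/Brij 35 0.05%/DMSO 1%. Cleavage of Mca-Lys-Pro-Leu-Gly-Leu-Dpa-Ala-Arg-NH2 was followed fluorimetrically (325/400 nm) every 15 s over 20 min, triplicate.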

Interstitial collagenase = target: T2, Interstitial collagenase (Homo sapiens, UniProt P03956); experiment: Inhibition of human recombinant MMP1
T2 sequence (P03956 whole entry): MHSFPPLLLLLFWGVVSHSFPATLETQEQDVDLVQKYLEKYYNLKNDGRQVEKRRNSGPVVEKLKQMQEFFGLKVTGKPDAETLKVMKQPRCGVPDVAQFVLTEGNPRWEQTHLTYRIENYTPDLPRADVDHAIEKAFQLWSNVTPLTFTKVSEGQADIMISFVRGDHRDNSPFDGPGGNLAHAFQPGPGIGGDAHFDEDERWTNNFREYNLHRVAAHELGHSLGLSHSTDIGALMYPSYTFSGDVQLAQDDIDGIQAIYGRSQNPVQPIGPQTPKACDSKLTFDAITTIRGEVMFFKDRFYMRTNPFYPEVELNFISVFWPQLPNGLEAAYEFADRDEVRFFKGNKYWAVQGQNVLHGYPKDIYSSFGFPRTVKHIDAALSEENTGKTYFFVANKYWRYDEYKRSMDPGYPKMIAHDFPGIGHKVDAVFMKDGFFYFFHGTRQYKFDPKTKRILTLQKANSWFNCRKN

Neutrophil collagenase = Neutrophil collagenase (Homo sapiens, UniProt P22894); experiment: Inhibition of human recombinant MMP8
[1] = target: Matrix metalloproteinase-9 (Homo sapiens, UniProt P14780); experiment: Inhibition of human recombinant MMP9
In short: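 Pro-MMP-9 activated with APMA 1 mM, 1 h, 37 °C, used at 2.7 nM final. Preincubated 4 h at 25 °C with seven inhibitor concentrations in Tris 50 mM pH 7.5, NaCl 150 mM, CaCl2 10 mM, Brij 35 0.05%, DMSO 1%. Hydrolysis of Mca-Lys-Pro-Leu-Gly-Leu-Dpa-Ala-Arg-NH2 monitored by fluorescence (325/400 nm) every 15 s for 20 min, triplicate.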

[2] = target: 72 kDa type IV collagenase (Homo sapiens, UniProt P08253); experiment: Inhibition of human recombinant MMP2
Chain of 72 kDa type IV collagenase (P08253 whole entry): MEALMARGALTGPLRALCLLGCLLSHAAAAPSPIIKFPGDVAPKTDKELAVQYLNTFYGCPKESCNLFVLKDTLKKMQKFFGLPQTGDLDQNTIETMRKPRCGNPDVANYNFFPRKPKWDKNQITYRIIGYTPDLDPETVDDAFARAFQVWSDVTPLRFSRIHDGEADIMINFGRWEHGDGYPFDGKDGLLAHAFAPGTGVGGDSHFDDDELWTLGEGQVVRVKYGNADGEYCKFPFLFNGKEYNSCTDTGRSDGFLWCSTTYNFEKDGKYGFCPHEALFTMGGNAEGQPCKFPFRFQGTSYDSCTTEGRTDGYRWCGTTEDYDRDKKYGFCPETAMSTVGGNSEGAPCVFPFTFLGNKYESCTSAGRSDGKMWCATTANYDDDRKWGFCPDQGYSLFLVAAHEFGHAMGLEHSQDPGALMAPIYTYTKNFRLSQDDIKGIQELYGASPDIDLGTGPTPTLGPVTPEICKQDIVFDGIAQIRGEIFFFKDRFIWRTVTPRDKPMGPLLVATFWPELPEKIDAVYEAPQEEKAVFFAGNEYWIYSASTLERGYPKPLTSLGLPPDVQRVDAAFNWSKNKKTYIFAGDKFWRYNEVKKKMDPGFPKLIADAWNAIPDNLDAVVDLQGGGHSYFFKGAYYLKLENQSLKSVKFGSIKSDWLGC

Chain of Neutrophil collagenase (P22894 whole entry): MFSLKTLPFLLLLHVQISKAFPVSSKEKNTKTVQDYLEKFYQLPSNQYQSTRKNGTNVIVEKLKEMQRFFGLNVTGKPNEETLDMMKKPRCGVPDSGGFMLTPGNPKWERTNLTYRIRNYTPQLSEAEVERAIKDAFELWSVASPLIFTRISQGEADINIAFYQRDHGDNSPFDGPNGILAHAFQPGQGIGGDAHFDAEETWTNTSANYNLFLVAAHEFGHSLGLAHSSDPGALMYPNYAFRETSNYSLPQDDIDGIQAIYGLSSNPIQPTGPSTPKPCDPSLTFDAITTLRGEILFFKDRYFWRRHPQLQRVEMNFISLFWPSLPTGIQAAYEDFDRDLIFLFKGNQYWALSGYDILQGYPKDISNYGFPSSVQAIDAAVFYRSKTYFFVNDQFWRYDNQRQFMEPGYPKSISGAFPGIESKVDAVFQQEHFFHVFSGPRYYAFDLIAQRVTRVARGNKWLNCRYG
Chain of Stromelysin-1 (P08254 whole entry): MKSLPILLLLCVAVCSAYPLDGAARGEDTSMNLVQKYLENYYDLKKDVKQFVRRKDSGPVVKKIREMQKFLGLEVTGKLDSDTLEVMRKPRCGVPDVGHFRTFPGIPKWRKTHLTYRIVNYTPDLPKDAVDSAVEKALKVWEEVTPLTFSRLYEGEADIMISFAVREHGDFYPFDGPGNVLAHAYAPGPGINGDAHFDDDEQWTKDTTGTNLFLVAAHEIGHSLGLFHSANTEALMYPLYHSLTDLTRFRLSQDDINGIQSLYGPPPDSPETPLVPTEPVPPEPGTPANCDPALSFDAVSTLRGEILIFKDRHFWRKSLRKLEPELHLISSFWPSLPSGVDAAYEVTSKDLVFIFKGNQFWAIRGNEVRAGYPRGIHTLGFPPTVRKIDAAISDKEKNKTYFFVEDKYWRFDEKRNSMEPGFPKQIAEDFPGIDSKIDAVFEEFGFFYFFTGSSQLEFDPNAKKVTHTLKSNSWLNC
Chain of Matrix metalloproteinase-9 (P14780 whole entry): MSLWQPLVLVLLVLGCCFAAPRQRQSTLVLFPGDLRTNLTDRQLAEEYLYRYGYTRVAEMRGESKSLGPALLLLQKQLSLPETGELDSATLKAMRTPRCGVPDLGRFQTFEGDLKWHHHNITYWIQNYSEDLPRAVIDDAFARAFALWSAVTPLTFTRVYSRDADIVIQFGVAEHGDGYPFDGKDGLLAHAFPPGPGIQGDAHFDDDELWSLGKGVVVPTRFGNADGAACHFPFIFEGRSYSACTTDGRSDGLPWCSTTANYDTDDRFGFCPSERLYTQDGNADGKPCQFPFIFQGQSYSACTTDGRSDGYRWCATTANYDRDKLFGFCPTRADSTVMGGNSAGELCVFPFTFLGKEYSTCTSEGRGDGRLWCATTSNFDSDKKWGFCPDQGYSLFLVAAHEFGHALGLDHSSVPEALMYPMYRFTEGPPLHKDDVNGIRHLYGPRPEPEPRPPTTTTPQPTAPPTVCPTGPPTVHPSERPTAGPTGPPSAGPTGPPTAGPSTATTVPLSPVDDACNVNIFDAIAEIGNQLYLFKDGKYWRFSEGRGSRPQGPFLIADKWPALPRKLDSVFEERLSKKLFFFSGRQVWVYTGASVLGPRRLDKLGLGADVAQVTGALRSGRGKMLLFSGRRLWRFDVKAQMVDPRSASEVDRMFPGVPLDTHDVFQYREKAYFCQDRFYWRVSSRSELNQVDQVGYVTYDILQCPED

Row | Structure (SMILES) | IC50 (Stromelysin-1) [µM] | IC50 (Matrilysin) [µM] | IC50 (Interstitial collagenase) [µM] | IC50 (Neutrophil collagenase) [µM] | IC50 [1] [µM] | IC50 [2] [µM]
1 | CNC(=O)[C@H](Cc1ccccc1)NC(=O)[C@@H](N)CC(C)C |  | > 300 |  |  | > 300 | > 300
2 | CNC(=O)[C@H](Cc1ccccc1)NC(=O)[C@@H](CC(C)C)NC(=O)NO | > 300 | > 300 | > 300 | 150 | 200 | > 300
3 | CNC(=O)[C@H](Cc1ccccc1)NC(=O)[C@H](CC(C)C)NC(=O)NO | > 300 | > 300 | 270 | 70 | 20 | 60
4 | CNC(=O)[C@H](Cc1ccccc1)NC(=O)[C@H](N)CC(C)C | > 300 | > 300 | > 300 | > 300 | > 300 | > 300

Further lines, results first:

Row | IC50 (Stromelysin-1) [µM] | IC50 (Matrilysin) [µM] | IC50 (Interstitial collagenase) [µM] | IC50 (Neutrophil collagenase) [µM] | IC50 [1] [µM] | IC50 [2] [µM] | Structure (SMILES)
5 | > 300 | > 300 | > 300 | > 300 | > 300 | > 300 | COC(=O)[C@H](Cc1ccccc1)NC(=O)[C@H](CC(C)C)NC(=O)OCc1ccccc1 (Cbz-Leu-Phe-OMe)
6 |  | 4.1 |  |  | 0.15 |  | CNC(=O)[C@H](Cc1ccccc1)NC(=O)[C@H](CC(=O)NO)CC(C)C
7 |  | 0.0083 |  |  | 0.00038 |  | CNC(=O)[C@H](Cc1ccccc1)NC(=O)[C@@H](CC(=O)NO)CC(C)C
